# According to ChEMBL document CHEMBL1138564, “Microwave-induced synthesis and anti-microbial activities of 7,10,11,12-tetrahydrobenzo[c]acridin-8(9H)-one derivatives” (2009):
# The source made the active and inactive calls. The rule behind the calls is not given here.
# How the values were obtained:
# [1] = tested on: Pseudomonas aeruginosa; test: Antimicrobial activity against Pseudomonas aeruginosa NCIM 2200 at 500 ug/disk after 24 hrs by disk diffusion method; format: functional
# Outline: (§1)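 Disc diffusion. 100 µl of bacterial suspension at 10⁸ CFU/ml was spread on Mueller–Hinton agar. Discs loaded with test compound dissolved in DMSO were placed on the lawn, with a DMSO-only disc as negative control. Plates were incubated at 37 °C for 24 h, and the inhibition zone diameter was measured.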
# [2] = tested on: Aspergillus parasiticus; test: Antimicrobial activity against Aspergillus parasiticus NCIM 904 at 1000 ug/disk after 72 hrs by disk diffusion method; format: functional; conditions: NCIM 904, 72 h, read-out: DIZ
# Outline: (§2)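 Disc diffusion on Sabouraud's dextrose agar. 100 µl of fungal suspension at 10⁶ CFU/ml is spread on the plate. Discs carry test compounds at two loadings in DMSO; DMSO alone is the negative control. Clotrimazole disc is the positive reference. Plates are incubated at 27 °C for 72 h, and the zone of inhibition diameter is measured.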
# [3] = tested on: Rhodococcus corynebacterioides; test: Antimicrobial activity against Corynebacterium rubrum NCIM 2252 at 1000 ug/disk after 24 hrs by disk diffusion method; format: functional; conditions: Rhodococcoides corynebacterioides
# Outline: (§3)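 Disc diffusion on Mueller–Hinton agar. 100 µl of bacterial suspension at 10⁸ CFU/ml is spread on the plate. Discs carry test compounds at two loadings, dissolved in DMSO; DMSO alone serves as negative control. Ofloxacin disc is the positive reference. Plates are incubated at 37 °C for 24 h, and the inhibition zone diameter is measured.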
# [4] = tested on: Escherichia coli; test: Antimicrobial activity against Escherichia coli NCIM 2065 at 1000 ug/disk after 24 hrs by disk diffusion method; format: functional; conditions: NCIM 2065, 24 h, read-out: DIZ; outline: as §3
# [5] = tested on: Lipomyces lipofer; test: Antimicrobial activity against Lipomyces lipofer NCIM 3252 at 500 ug/disk after 72 hrs by disk diffusion method; format: functional; outline: as §2
# [6] = tested on: Penicillium chrysogenum; test: Antimicrobial activity against Penicillium chrysogenum NCIM 707 at 1000 ug/disk after 72 hrs by disk diffusion method; format: functional; outline: as §2
# [7] = tested on: Salmonella typhimurium; test: Antimicrobial activity against Salmonella Typhimurium NCIM 2501 at 1000 ug/disk after 24 hrs by disk diffusion method; format: functional; conditions: Salmonella enterica subsp. enterica serovar Typhimurium; outline: as §1
# [8] = tested on: Aspergillus fumigatus; test: Antimicrobial activity against Aspergillus fumigatus NCIM 902 after 72 hrs by serial dilution method; format: functional; conditions: NCIM 902, 72 h
# Outline: (§4)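 MIC by broth dilution in Sabouraud's dextrose broth, only for fungi sensitive in disc diffusion. Two-fold serial dilutions of compounds are made in 1 ml broth per tube, range 3.9 to 1000. Inoculated tubes are incubated at 27 °C for 72 h.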
# [9] = tested on: Aspergillus flavus; test: Antimicrobial activity against Aspergillus flavus NCIM 902 at 1000 ug/disk after 72 hrs by disk diffusion method; format: functional; conditions: NCIM 902, 72 h, read-out: DIZ; outline: as §2
# [10] = tested on: Aliivibrio fischeri; test: Antimicrobial activity against Vibrio fischeri NCIM 2154 at 1000 ug/disk after 24 hrs by disk diffusion method; format: functional; outline: as §1
# [11] = tested on: Salmonella typhimurium; test: Antimicrobial activity against Salmonella Typhimurium NCIM 2501 at 500 ug/disk after 24 hrs by disk diffusion method; format: functional; conditions: Salmonella enterica subsp. enterica serovar Typhimurium; outline: as §1
# [12] = tested on: Pseudomonas aeruginosa; test: Antimicrobial activity against Pseudomonas aeruginosa NCIM 2200 at 1000 ug/disk after 24 hrs by disk diffusion method; format: functional; outline: as §3
# [13] = tested on: Proteus vulgaris; test: Antimicrobial activity against Proteus vulgaris NCIM 2027 at 1000 ug/disk after 24 hrs by disk diffusion method; format: functional; outline: as §3
# [14] = tested on: Aspergillus parasiticus; test: Antimicrobial activity against Aspergillus parasiticus NCIM 904 after 72 hrs by serial dilution method; format: functional; conditions: NCIM 904, 72 h; outline: as §4
# [15] = tested on: Bacillus subtilis; test: Antimicrobial activity against Bacillus subtilis NCIM 2063 at 1000 ug/disk after 24 hrs by disk diffusion method; format: functional; conditions: NCIM 2063, 24 h, read-out: DIZ; outline: as §3
# [16] = tested on: Escherichia coli; test: Antimicrobial activity against Escherichia coli NCIM 2065 after 24 hrs by serial dilution method; format: functional; conditions: NCIM 2065, 24 h
# Outline: (§5)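 Broth dilution MIC in nutrient broth, run only for organisms found sensitive in disc diffusion. Compounds are two-fold serially diluted in 1 ml sterile broth per tube, spanning 3.9 to 1000. Inoculated tubes are incubated at 37 °C for 24 h.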
# [17] = tested on: Trichoderma viride; test: Antimicrobial activity against Trichoderma viride NCIM 1195 at 500 ug/disk after 72 hrs by disk diffusion method; format: functional; conditions: NCIM 1195, 72 h, read-out: DIZ
# Outline: (§6)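 Fungal disc diffusion. 100 µl of suspension at 10⁶ CFU/ml was spread on Sabouraud's dextrose agar. Discs carrying test compound in DMSO were applied, with a DMSO-only disc as negative control. Plates were incubated at 27 °C for 72 h, and the zone of inhibition diameter was measured.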
# [18] = tested on: Aliivibrio fischeri; test: Antimicrobial activity against Vibrio fischeri NCIM 2154 at 500 ug/disk after 24 hrs by disk diffusion method; format: functional; outline: as §1
# [19] = tested on: Bacillus cereus; test: Antimicrobial activity against Bacillus cereus NCIM 2155 at 500 ug/disk after 24 hrs by disk diffusion method; format: functional; conditions: NCIM 2155, 24 h, read-out: DIZ; outline: as §3
# [20] = tested on: Klebsiella aerogenes; test: Antimicrobial activity against Klebsiella aerogenes NCIM 2239 at 500 ug/disk after 24 hrs by disk diffusion method; format: functional; outline: as §3
# [21] = tested on: Rhodotorula mucilaginosa; test: Antimicrobial activity against Rhodotorula rubra NCIM 3174 after 72 hrs by serial dilution method; format: functional; conditions: NCIM 3174, 72 h
# Outline: (§7)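 MIC by broth dilution in Sabouraud's dextrose broth, run only on fungi found sensitive in the disc assay. Twofold serial dilutions were made in 1 ml broth per tube, covering 3.9 to 1000. Inoculated tubes were incubated at 27 °C for 72 h.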
# [22] = tested on: Proteus vulgaris; test: Antimicrobial activity against Proteus vulgaris NCIM 2027 at 500 ug/disk after 24 hrs by disk diffusion method; format: functional; outline: as §3
# [23] = tested on: Staphylococcus; test: Antimicrobial activity against Staphylococcus albus NCIM 2178 at 500 ug/disk after 24 hrs by disk diffusion method; format: functional; outline: as §1
# [24] = tested on: Bacillus subtilis; test: Antimicrobial activity against Bacillus subtilis NCIM 2063 at 500 ug/disk after 24 hrs by disk diffusion method; format: functional; conditions: NCIM 2063, 24 h, read-out: DIZ; outline: as §3
# [25] = tested on: Aspergillus fumigatus; test: Antimicrobial activity against Aspergillus fumigatus NCIM 902 at 500 ug/disk after 72 hrs by disk diffusion method; format: functional; outline: as §2
# [26] = tested on: Aspergillus flavus; test: Antimicrobial activity against Aspergillus flavus NCIM 902 after 72 hrs by serial dilution method; format: functional; conditions: NCIM 535, 72 h, in the assay text read “NCIM 535” for “NCIM 902”; outline: as §4
# [27] = tested on: Rhodococcus corynebacterioides; test: Antimicrobial activity against Corynebacterium rubrum NCIM 2252 at 500 ug/disk after 24 hrs by disk diffusion method; format: functional; conditions: Rhodococcoides corynebacterioides; outline: as §3
# [28] = tested on: Escherichia coli; test: Antimicrobial activity against Escherichia coli NCIM 2065 at 500 ug/disk after 24 hrs by disk diffusion method; format: functional; conditions: NCIM 2065, 24 h, read-out: DIZ; outline: as §3
# [29] = tested on: Aspergillus niger; test: Antimicrobial activity against Aspergillus niger NCIM 1196 at 500 ug/disk after 72 hrs by disk diffusion method
# [30] = tested on: Aspergillus fumigatus; test: Antimicrobial activity against Aspergillus fumigatus NCIM 902 at 1000 ug/disk after 72 hrs by disk diffusion method; format: functional; conditions: NCIM 902, 72 h, read-out: DIZ; outline: as §2
# [31] = tested on: Aspergillus niger; test: Antimicrobial activity against Aspergillus niger NCIM 1196 at 1000 ug/disk after 72 hrs by disk diffusion method
# [32] = tested on: Trichoderma viride; test: Antimicrobial activity against Trichoderma viride NCIM 1195 at 1000 ug/disk after 72 hrs by disk diffusion method; format: functional; conditions: NCIM 1195, 72 h, read-out: DIZ; outline: as §6
# [33] = tested on: Rhodotorula mucilaginosa; test: Antimicrobial activity against Rhodotorula rubra NCIM 3174 at 500 ug/disk after 72 hrs by disk diffusion method; format: functional; conditions: NCIM 3174, 72 h, read-out: DIZ; outline: as §6
# [34] = tested on: Rhodotorula mucilaginosa; test: Antimicrobial activity against Rhodotorula rubra NCIM 3174 at 1000 ug/disk after 72 hrs by disk diffusion method; format: functional; conditions: NCIM 3174, 72 h, read-out: DIZ; outline: as §6
# [35] = tested on: Klebsiella aerogenes; test: Antimicrobial activity against Klebsiella aerogenes NCIM 2239 at 1000 ug/disk after 24 hrs by disk diffusion method; format: functional; outline: as §3
# [36] = tested on: Lipomyces lipofer; test: Antimicrobial activity against Lipomyces lipofer NCIM 3252 at 1000 ug/disk after 72 hrs by disk diffusion method; format: functional; outline: as §2
# [37] = tested on: Staphylococcus; test: Antimicrobial activity against Staphylococcus albus NCIM 2178 at 1000 ug/disk after 24 hrs by disk diffusion method; format: functional; outline: as §1
# [38] = tested on: Trichoderma viride; test: Antimicrobial activity against Trichoderma viride NCIM 1195 after 72 hrs by serial dilution method; format: functional; conditions: NCIM 1195, 72 h; outline: as §7
# [39] = tested on: Bacillus subtilis; test: Antimicrobial activity against Bacillus subtilis NCIM 2063 after 24 hrs by serial dilution method; format: functional; conditions: NCIM 2063, 24 h; outline: as §5
# [40] = tested on: Bacillus cereus; test: Antimicrobial activity against Bacillus cereus NCIM 2155 after 24 hrs by serial dilution method; format: functional; conditions: NCIM 2155, 24 h; outline: as §5
# [41] = tested on: Aspergillus parasiticus; test: Antimicrobial activity against Aspergillus parasiticus NCIM 904 at 500 ug/disk after 72 hrs by disk diffusion method; format: functional; conditions: NCIM 904, 72 h, read-out: DIZ; outline: as §2
# [42] = tested on: Bacillus cereus; test: Antimicrobial activity against Bacillus cereus NCIM 2155 at 1000 ug/disk after 24 hrs by disk diffusion method; format: functional; conditions: NCIM 2155, 24 h, read-out: DIZ; outline: as §3
# [43] = tested on: Penicillium chrysogenum; test: Antimicrobial activity against Penicillium chrysogenum NCIM 707 at 500 ug/disk after 72 hrs by disk diffusion method; format: functional; outline: as §2
# [44] = tested on: Aspergillus flavus; test: Antimicrobial activity against Aspergillus flavus NCIM 902 at 500 ug/disk after 72 hrs by disk diffusion method; format: functional; conditions: NCIM 902, 72 h, read-out: DIZ; outline: as §2
structure (smiles),measurement,setting,value
O=C1CCCC2=C1C(c1ccccc1)c1ccc3ccccc3c1N2 (centres undefined),diameter of the inhibition zone (DIZ),[1],inactive
same,zone of inhibition at 1000 µg/disc,[2],9 mm
same,diameter of the inhibition zone (DIZ),[3],inactive
same,zone of inhibition at 1000 µg/disc,[4],9 mm
same,diameter of the inhibition zone (DIZ),[5],inactive
same,diameter of the inhibition zone (DIZ),[6],inactive
same,diameter of the inhibition zone (DIZ),[7],inactive
same,MIC,[8],62.5 µg/mL
same,zone of inhibition at 1000 µg/disc,[9],10 mm
same,diameter of the inhibition zone (DIZ),[10],inactive
same,diameter of the inhibition zone (DIZ),[11],inactive
same,diameter of the inhibition zone (DIZ),[12],inactive
same,diameter of the inhibition zone (DIZ),[13],inactive
same,MIC,[14],62.5 µg/mL
same,zone of inhibition at 1000 µg/disc,[15],10 mm
same,MIC,[16],125 µg/mL
same,zone of inhibition at 500 µg/disc,[17],11 mm
same,diameter of the inhibition zone (DIZ),[18],inactive
same,zone of inhibition at 500 µg/disc,[19],8 mm
same,diameter of the inhibition zone (DIZ),[20],inactive
same,MIC,[21],31.2 µg/mL
same,diameter of the inhibition zone (DIZ),[22],inactive
same,diameter of the inhibition zone (DIZ),[23],inactive
same,zone of inhibition at 500 µg/disc,[24],8 mm
same,diameter of the inhibition zone (DIZ),[25],inactive
same,MIC,[26],62.5 µg/mL
same,diameter of the inhibition zone (DIZ),[27],inactive
same,zone of inhibition at 500 µg/disc,[28],8 mm
same,diameter of the inhibition zone (DIZ),[29],inactive
same,zone of inhibition at 1000 µg/disc,[30],11 mm
same,diameter of the inhibition zone (DIZ),[31],inactive
same,zone of inhibition at 1000 µg/disc,[32],12 mm
same,zone of inhibition at 500 µg/disc,[33],8 mm
same,zone of inhibition at 1000 µg/disc,[34],12 mm
same,diameter of the inhibition zone (DIZ),[35],inactive
same,diameter of the inhibition zone (DIZ),[36],inactive
same,diameter of the inhibition zone (DIZ),[37],inactive
same,MIC,[38],31.2 µg/mL
same,MIC,[39],62.5 µg/mL
same,MIC,[40],125 µg/mL
same,zone of inhibition at 500 µg/disc,[41],7 mm
same,zone of inhibition at 1000 µg/disc,[42],9 mm
same,diameter of the inhibition zone (DIZ),[43],inactive
same,zone of inhibition at 500 µg/disc,[44],9 mm
